NPY Y2 blocker – NPY-Y2 receptor antagonists, primary screen, cell-based. Neuropeptide Y receptor type 2 (Homo sapiens), P49146. NPY-Y2 expressing cells, antagonist mode. inhibition, % at 2.7 µM. actives 0.99% (n = 140,000). AID 793, 2007; in the data active = inhibition above about 17%;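 also: 0% = vehicle with agonist challenge and 100% = reference antagonist with challenge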
NPY1 pot ag – NPY-Y1 receptor potentiators or agonists, primary screen, cell-based. actives 0.37% (n = 220,000). Neuropeptide Y receptor type 1 (Homo sapiens), P25929. activation, % at 3.6 µM. NPY-Y1 expressing cells, potentiator/agonist activation; in the data active = activation above about 33%, passing the limit was not always enough;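 also: cells stimulated with NPY at EC10 then isoproterenol at EC100; 0% = low agonist plus stimulus and 100% = saturating agonist plus stimulus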
Target sequence (P25929 whole entry, looked up): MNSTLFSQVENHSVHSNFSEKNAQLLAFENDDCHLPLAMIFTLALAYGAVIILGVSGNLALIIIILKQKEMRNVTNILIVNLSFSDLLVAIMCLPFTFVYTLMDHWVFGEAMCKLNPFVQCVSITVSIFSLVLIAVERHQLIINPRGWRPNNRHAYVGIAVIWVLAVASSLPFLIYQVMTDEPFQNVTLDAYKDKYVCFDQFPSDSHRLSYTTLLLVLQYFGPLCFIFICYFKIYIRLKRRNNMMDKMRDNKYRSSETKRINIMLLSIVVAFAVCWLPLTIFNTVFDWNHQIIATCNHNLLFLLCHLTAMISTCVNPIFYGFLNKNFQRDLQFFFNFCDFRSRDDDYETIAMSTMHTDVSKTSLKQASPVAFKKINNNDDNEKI
NPY-Y1 antag – NPY-Y1 receptor antagonists, primary screen, cell-based; HEK293-CNG Y1 cells, membrane potential fluorescence; NPY at EC95, then isoproterenol; inhibition, % at 3.6 µM; actives 1% (n = 200,000);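 active = inhibition above the campaign mean inhibition of all tested compounds plus 3 SD, cut at about 20% in these data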;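 also: 0% = DMSO wells given NPY plus isoproterenol and 100% = isoproterenol alone without NPY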
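Material: HEK293 cells with Y1 receptor plus CNG channel; times: compound incubation 1 h at room temperature, readout 45 min post-stimulation; signal: fluorescence, membrane potential probe; read-out basis: fluorescence ratio normalized to % inhibition between controls; benchmarks: full-block control isoproterenol-only wells, zero-block control NPY plus isoproterenol wells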
NPY2 pot ag – NPY-Y2 potentiators or agonists, primary screen, cell-based | cells expressing NPY-Y2, potentiator/agonist read-out | activation, % at 3.6 µM | actives 0.45% (n = 220,000); in the data active = activation above about 27%;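 also: cells stimulated with NPY near EC25 plus isoproterenol at EC100; 0% = vehicle plus submaximal agonist and 100% = vehicle plus saturating agonist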
* marks the source's active call; other numbers are inactive results; · = no result shown; ! = not confirmed by another sample. An excerpt weighted towards active compounds, which were near 1.8% of everything screened.

SMILES | NPY Y2 blocker | NPY1 pot ag | NPY-Y1 antag | NPY2 pot ag
CC(NC(=O)CN(c1cccc(C(F)(F)F)c1)S(=O)(=O)c1ccc(Cl)c([N+](=O)[O-])c1)c1ccccc1 (configuration not stated) | -2 | 75* | -9 | 50*
CC(C)OP(=O)(c1ccc(N(C)C)cc1)C(O)c1cccnc1 (configuration not stated) | · | -2 | · | 2
CCOC(=O)c1c(C)n(C)c2ccc(O)c(CN(C)C)c12 | 5 | 75* | -5 | 70*
CN(C)CCOC(c1ccccc1)c1ccccc1 | 3 | 107*! | 1 | 101*!
COc1cccc(CN(C)C(=O)c2cc(COc3ccc4ncccc4c3)on2)c1 | · | -59 | 21* | 19
Cc1ccc(C(=O)Nn2cnnc2)cc1[N+](=O)[O-] | 18* | 8 | -1 | -15
Cc1ccc(S(=O)(=O)NN2C(=O)/C(=C/c3cccs3)SC2=S)cc1 | · | -17 | · | -33
CCOc1ccc2c(c1)-c1c(ssc1=S)C(C)(C)N2 | -10 | 44* | -14 | 45*
O=C(NCCN1C(=O)S/C(=C\c2cccs2)C1=O)[C@H](Cc1ccccc1)N1C(=O)c2ccccc2C1=O | 4 | 3 | 2 | 21
Cc1cc(C)c(OCC(O)CNC(C)(C)C)c(C)c1 (configuration not stated) | · | 84* | -9 | 87*
O=C(Cn1cnc2cc([N+](=O)[O-])ccc2c1=O)Nc1ccc(N2CCOCC2)cc1 | · | -6 | · | 16
O=C(CSc1nnc(Cc2cccs2)n1Cc1ccco1)Nc1ccc(Br)cc1 | 9 | 10 | 3 | -10
CC1=NOC(=O)/C1=C\c1ccc2c(c1)OCO2 | · | -16 | 0 | 3
O=C(c1cccc(C(F)(F)F)c1)C1CCCN(Cc2cccn2-c2ncccn2)C1 (configuration not stated) | · | -28 | 33* | -47
CCOc1ccccc1C(=O)N1CCCCC1C (configuration not stated) | 3 | -4 | 0 | -6
COCCCNC(=O)CN(c1cccc(Cl)c1)S(C)(=O)=O | -2 | 11 | 3 | 0
Cc1cccc(N2CCN(Cc3nc(-c4cccc(Cl)c4)oc3C)CC2)n1 | · | -20 | 19 | -28
Cc1cccc(-n2c(SCC(N)=O)nc3c(c2=O)C2(CCCC2)Cc2ccccc2-3)c1 | -7 | 48* | -8 | 39*
COc1ccc(C2C(C(=O)Nc3ccc(OC)c(OC)c3)c3ccccc3C(=O)N2C)cc1 (configuration not stated) | · | -14 | 4 | -21
CN(c1ncc(C(F)(F)F)cc1Cl)N1C(=O)c2cccc([N+](=O)[O-])c2C1=O | · | -3 | 4 | -5
CCS(=O)(=O)Nc1ccc(-c2nnc(SCC(=O)OC)o2)cc1 | 2 | 26 | -9 | 24
Cc1ccc2cc(CN(CCN3CCCC3)C(=O)Nc3ccc(F)cc3)c(=O)[nH]c2c1C | 5 | -55 | 26* | -29
S=C(NCCc1ccccc1)N/N=C/c1c(Cl)cccc1Cl | 23* | -41 | 22* | -17
CCOC(=O)Cn1nnc2c(sc3nc4c(c(-c5ccc(Cl)cc5)c32)CCC4)c1=O | 22* | -23 | 19 | -14
COc1ccc(C(=O)NC(=S)Nc2cccc(NC(=O)c3ccco3)c2)cc1[N+](=O)[O-] | 0 | -3 | 11 | -13
SMILES | NPY Y2 blocker | NPY1 pot ag | NPY-Y1 antag | NPY2 pot ag
O=C(N/N=C/c1ccc(-c2ccc(Br)cc2)o1)c1ccc2c(c1)OCO2 | · | -8 | 21* | 0
CC1=C(C(=O)N2CCCCC2)C(c2cccs2)C2=C(CCCC2=O)N1 (configuration not stated) | 22* | -10 | 4 | 13
O=C1c2ccccc2C(=O)N1CCCCN(C(=O)c1cc([N+](=O)[O-])cc([N+](=O)[O-])c1)c1ccc(Cl)cc1 | 0 | -4 | 4 | -11
CCOc1ccccc1OCCN1CCC(Cc2ccccc2)CC1 | 17* | -29 | 26* | -10
CCN(CC)c1ccc(NC(=O)c2cccc(F)c2)c(C)c1 | 0 | 13 | 3 | 4
O=C(Nc1ccc(Cl)cc1C(=O)Nc1ccc(Br)cn1)c1ccco1 | 31* | -91 | 21* | -28
CCC(C)(C(=O)NC1CCCCC1)N(Cc1ccco1)C(=O)c1ccc2c(c1)OCO2 (configuration not stated) | 43* | -11 | 49* | -18
Cc1[nH]nc2c1/C(=N\O)CCC2 | · | -7 | -1 | -5
CCC(C)NC(=O)CSc1nc2c(sc(=S)n2Cc2ccco2)c(=O)n1-c1ccccc1 (configuration not stated) | 12 | -23 | 18 | -40
Cc1ccc(OCCN2C(=O)C(=O)c3cc(C)ccc32)cc1 | · | -18 | 21* | -24
O=C(Nc1ccc(N2C(=O)CCC2=O)cc1Cl)c1cccs1 | · | 3 | -1 | -5
O=C(c1ccc(CSc2nc3ccncc3[nH]2)cc1)N1CCN(c2cccc(Cl)c2)CC1 | -1 | 50* | 1 | 36*
COc1cccc(Nc2nc3ccccc3nc2NS(=O)(=O)c2cccs2)c1 | -2 | 78* | -6 | 43*
C/C(CCc1ccc2c(c1)OCO2)=N\N=C1\NC(=O)CC(C(=O)Nc2ccccc2F)S1 (configuration not stated) | · | -33 | 18 | -20
CCOc1ccc2nc(SCc3ccc(C(=O)OC)o3)[nH]c2c1 | 4 | -26 | 9 | 2
Cc1ccccc1N1CCN(CCCN2C(=O)CC(=C(c3ccccc3)c3ccccc3)C2=O)CC1 | 4 | 105* | -19 | 99*
CCC(c1nnnn1Cc1ccc(F)cc1)N1CCN(C2CCCCC2)CC1 (configuration not stated) | 37* | -14 | 39* | -15
COc1ccc(S(=O)(=O)N(Cc2ccccc2)Cc2nc(-c3ccccc3)no2)cc1 | 21* | -31 | 41* | 2
CN(C)CCOC(c1ccccc1)c1ccccc1 (tested in a mixture with another compound) | 3 | 10 | 2 | -8
CCOC(=O)[C@@H]1C(c2c(OC)cc(OC)cc2OC)=NO[C@@H]1C(=O)OCC | 0 | 69* | -7 | 33*
CCCCN(CCCC)CP(=O)(c1ccccc1)c1ccccc1 | 26* | 9 | 28* | -8
Cc1ccccc1Cn1cnc2c(NS(C)(=O)=O)c(C)c(C)cc21 | 4 | 9 | 3 | -9
CCn1c(SCC(=O)N2CCN(c3ccccc3F)CC2)nnc1-c1ccoc1C | 6 | -14 | 1 | -6
O=C(NCCc1ccccc1)C1CCN(C(=O)c2ccc([N+](=O)[O-])cc2)CC1 | · | -4 | 2 | 3

High-throughput results as filed in PubChem.
